p47phox inh: p47phox (human) inhibition; P14598; p47phox/p22phox peptide binding, fluorescence polarization, 2 h; inhibition, % at 24.7 µM; 220,000 tested, 0.53% active; AID 1274;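 active = inhibition above about 30%, limit read from the data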;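 note: 0% = p47phox with labelled peptide and 100% = labelled peptide alone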
Biofilm kill mix: mixture kills Candida albicans biofilm cells | C. albicans biofilm persisters + clotrimazole, fluorescence viability; primary screen in compound mixtures of four per well | inhibition, % at 7.6 µM | 120,000 tested, 0.02% active | AID 1242;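 active = inhibition above 30.3% in the primary screen of four-compound pools, then above 30% when the compound was retested; inconclusive = passed the primary limit but could not be retested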;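 note: compounds exposed to preformed 24 h biofilms for 48 h; 0% = untreated biofilm control and 100% = clotrimazole plus chlorhexidine kill blank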
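System: C. albicans CAF4-2 wild-type biofilms; Medium: RPMI/MOPS medium, pH 7.0; Reagent: Clotrimazole, 50 µg/mL; Times: biofilm formation 24 h, compound exposure 48 h, 37 °C; Detection: 2-h Alamar Blue fluorescence, 535/590 nm excitation/emission; Evaluation: percent inhibition of biofilm viability.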
Hck Nef HTS: human Hck-Nef kinase inhibition | P08631 | Recombinant Hck-YEEI plus Nef, Z-Lyte FRET kinase assay | inhibition, % at 20 µM | 220,000 tested, 0.68% active;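 active = Hck-Nef kinase inhibition above about 50%, limit read from the data; inactive = inhibition below that limit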;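 note: 0% = DMSO with Hck plus Nef and 100% = Hck alone without Nef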
Target sequence (P08631 whole entry, looked up): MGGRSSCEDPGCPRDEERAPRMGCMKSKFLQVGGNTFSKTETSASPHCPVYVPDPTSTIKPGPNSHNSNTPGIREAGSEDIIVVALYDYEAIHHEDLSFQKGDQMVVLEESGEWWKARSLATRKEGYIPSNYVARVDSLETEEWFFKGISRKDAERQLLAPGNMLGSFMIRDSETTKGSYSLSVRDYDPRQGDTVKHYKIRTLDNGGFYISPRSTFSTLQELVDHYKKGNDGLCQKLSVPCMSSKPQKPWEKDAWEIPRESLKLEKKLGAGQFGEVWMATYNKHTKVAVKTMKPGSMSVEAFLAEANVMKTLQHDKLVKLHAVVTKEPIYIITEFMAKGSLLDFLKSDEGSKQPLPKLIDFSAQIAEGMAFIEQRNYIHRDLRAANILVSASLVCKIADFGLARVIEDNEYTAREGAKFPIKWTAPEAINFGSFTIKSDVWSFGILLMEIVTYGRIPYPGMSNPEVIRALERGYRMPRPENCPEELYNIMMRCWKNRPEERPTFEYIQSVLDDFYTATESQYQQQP
Arbovirus inh: blocks arbovirus infection | arbovirus infection cell-based antiviral screen | inhibition, % at 10 µM | 200,000 tested, 0.37% active | AID 1251; in the data active = inhibition above about 30%
RAM network inh: yeast RAM network inhibition; S. cerevisiae dse1pr::URA3 reporter, 5-FOA growth OD615, 2 d; analog-sensitive cbk1-as2 kinase mutant strain; inhibition, % at 50 µM; 190,000 tested, 1.8% active;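 active = inhibition above a set limit, 3 SD over mean compound inhibition, cut at about 8.4% in these data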;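 note: 0% = DMSO-only wells with no growth and 100% = 10 µM 1-NA-PP1 full growth; inhibition rescues growth on 5-FOA so higher OD means more RAM inhibition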
WT yeast gro inh: growth inhibition of WT yeast, mitochondrial fusion screen | 190,000 tested, 2.1% active | mitochondrial fusion phenotypic screen, WT strain | inhibition, % at 10 µM; in the data active = inhibition above about 58%; tested in S. cerevisiae
Starred values were filed as active, the others as inactive; ? = inconclusive; . = no result given. A selection: hits, their analogues and other compounds. The true share with any hit is near 4.6%.

SMILES | p47phox inh | Biofilm kill mix | Hck Nef HTS | Arbovirus inh | RAM network inh | WT yeast gro inh
COc1ccc(NC(C)=O)cc1C#N | -3 | 6 | 19 | 7 | 0 | -2
COc1ccc(C(=O)CSc2nnc(-c3cc(C)cc(C)c3)o2)cc1 | -3 | . | 0 | -3 | 10.0* | -12
Cc1cc(C)n(CC(O)Cn2c3ccc(Cl)cc3c3cc(Cl)ccc32)c(=O)n1 (centres undefined) | -19 | . | 1 | -35 | 1 | 97*
O=C(CC(Nc1ccc(Cl)cc1)C(=O)O)c1ccccc1 (centres undefined) | -8 | 17 | 6 | -24 | 2 | -10
CN(C)c1cc(N/N=C/c2ccc(Cl)cc2)nc(N(C)C)n1 | -11 | -1 | 12 | 5 | 1 | 71
COc1cc2ncnc(NCc3ccccc3Cl)c2cc1OC | -12 | 10 | 74* | 2 | 3 | 8
CN(C)c1ccc(N=Nc2ccccc2C(=O)OCC(=O)N(C)c2ccccc2)cc1 | -8 | 3 | 0 | 14 | 10* | 9
CN(/N=C\c1ccc(O)c(O)c1)c1nc(-c2ccccc2)cc(-c2ccccc2)n1 | -14 | 13 | 2 | -33 | 1 | 71*
CC(=O)N(CCC(Cc1ccccc1)c1ccc2c(c1)OCO2)Cc1ccccc1F (centres undefined) | 3 | . | -1 | -16 | 3 | 78*
O=C(CSc1nnc(SCc2ccccc2)s1)NNC(=S)Nc1ccccc1 | -9 | 4 | -14 | 10 | 10* | -8
O=C(NCCCN1CCOCC1)C(C(=O)NCCCN1CCOCC1)c1ncc(C(F)(F)F)cc1Cl | -8 | 0 | 6 | 6 | 0 | 9
COc1ccc(CCNC(=O)C(=O)NCc2cccs2)cc1OC | -3 | 11 | 4 | -11 | 1 | 25
Cc1nn(-c2ccc3ccccc3c2)c(=O)c2ccccc12 | -2 | 14 | 17 | -2 | 0 | 3
Cc1ccc(CNC(=S)Nc2cc(C)ccc2OC(F)F)cc1 | 0 | 16 | -1 | -4 | 4 | 56
COc1ccccc1Nc1nc(N)nc(-c2oc3ccccc3c2C)n1 | -7 | . | 0 | 2 | 9.8* | -2
C/C(=N/NS(C)(=O)=O)c1ccc2ccccc2c1 | -9 | . | -15 | -1 | 2 | 16
S=C(NCCC(c1ccccc1)c1ccccc1)Nc1ccc(Cl)cc1 | -10 | . | -1 | -37 | 5 | -11
OCCN(Cc1ccccc1)C(=S)NC1CCCCC1 | -3 | 16 | 20 | 2 | 2 | 5
O=C(c1cccs1)N(Cc1nc2sc3c(c2c(=O)[nH]1)CCCC3)C1CCCC1 | -17 | . | -1 | -2 | -1 | 61*
COc1cc(/C=C2\SC(=O)N(CCNC(=O)c3sc4cc(F)ccc4c3Cl)C2=O)cc(OC)c1OC | . | 5 | 55* | -16 | 3 | -10
CCOC(=O)c1cnc2ncnn2c1N | -4 | 12 | 2 | 6 | 1 | 4
COCCNC(=O)c1cc(C(=O)CC(C)C)c[nH]1 | 4 | 10 | -10 | -4 | 1 | -3
Cc1ccc(Cl)cc1N1CCN(C(CC(C)C)c2nnnn2CC2CCCO2)CC1 (centres undefined) | -3 | . | 1 | -1 | 2 | 10
O=C(O)CC(C(=O)Nc1ccc(F)cc1)C1CCCO1 (centres undefined) | -6 | 30 | 3 | . | . | .
Cc1ccc(C(=O)Nc2ccccc2SCC2CSc3nc4ccccc4c(=O)n32)cc1 (centres undefined) | 1 | . | -1 | 42* | 0 | -11
SMILES | p47phox inh | Biofilm kill mix | Hck Nef HTS | Arbovirus inh | RAM network inh | WT yeast gro inh
COc1cc(OC)cc(-c2nc(-c3cccs3)no2)c1 | 0 | 14 | 6 | -6 | 9.8* | -8
Cc1ccc(Nc2nc(-c3cccs3)cs2)nc1 | -9 | 10 | 12 | 14 | 0 | 69*
COc1ccc(CCNc2oc(Cc3cccc4ccccc34)nc2C#N)cc1OC | -40 | . | -5 | 5 | 6 | 34
CCOc1ccc(Br)cc1-c1noc(-c2cccs2)n1 | -7 | . | -8 | -2 | 8.8* | 4
Cc1c(C(=O)NCc2ccccn2)oc2ccc(S(=O)(=O)N3CCOCC3)cc12 | 50* | . | -12 | 4 | -1 | 4
CCC(=O)N1CCN(c2ccc(OC)cc2[N+](=O)[O-])CC1 | -2 | . | 1 | -1 | 1 | 5
CCNc1ccc(C2(O)C(=O)c3ccccc3C2=O)cc1 | -2 | 12 | 3 | -1 | 0 | 3
COc1ccccc1NC(=S)N(c1ccccc1)C(C)C | -4 | 17 | 16 | 13 | 0 | -3
CCCn1c2c(c(O)c(C(=O)Nc3nc4ccccc4s3)c1=O)CCCC2 | -2 | 11 | 13 | 43* | 1 | 8

Assay outcomes: PubChem BioAssay, several laboratories
